According to PubChem BioAssay:
Calls of active or inactive are those of the source.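 Rule for the calls, unless noted: active = visually confirmed hit in the image check and inhibition above 20%; inconclusive = visually confirmed hit but inhibition not above 20%; inactive = no visual hit in the image check.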

Legend:
[1] = inhibitors of TNFa-induced NFkB p65 translocation, primary screen, imaging, HUVEC, MLSMR starter and 10KST1 sets (AID 438;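 active = inhibition above 20% together with a positive visual image hit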;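 note: compound added about 3h40 before a 20 min TNFalpha stimulation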;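 for inhibition: signal is the nuclear over cytoplasmic p65 intensity ratio per well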); settings: HUVEC TNFa-induced p65 nuclear translocation; cell count: measured here: nuclei count (cytotoxicity indicator), at 2.08 µM; inhibition: at 2 µM, stronger effect = higher value, 0% TNFa-plus-vehicle, 100% no-TNFa wells
[2] = inhibitors of E-selectin induction by TNFa, primary screen, imaging, HUVEC, immunofluorescence, MLSMR starter and 10KST1 sets (AID 487); settings: HUVEC TNFalpha-induced E-selectin immunofluorescence imaging, at 2 µM; inhibition: stronger effect = higher value; nuclei count: measured here: cell number, toxicity;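 for inhibition: signal is fraction of cell area covered by stained E-selectin grains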;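 for nuclei count: 100% = median nuclei count of all wells on the same plate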
[3] = DUSP6 inhibitors restoring Erk phosphorylation by chemical complementation, primary imaging in DUSP6-transfected HeLa (AID 609;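 active = compounds giving at least 50% inhibition in the cell-based MKP-3 phosphatase rescue imaging test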;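 for inhibition: phospho-Erk level distribution per well compared with pooled transfected vehicle control wells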); settings: HeLa MKP-3 transfected, phospho-Erk imaging KS statistic, at 10 µM, cells stimulated with TPA for 15 min
[4] = molecular target: Dual specificity protein phosphatase 6 (Homo sapiens) (UniProt Q16828); assay: as above; settings: HeLa MKP-3 transfected, phospho-Erk imaging KS statistic; at 10 µM; stronger effect = higher value; cells stimulated with TPA for 15 min
Sequence of Dual specificity protein phosphatase 6 (Homo sapiens) (Q16828 whole entry, looked up): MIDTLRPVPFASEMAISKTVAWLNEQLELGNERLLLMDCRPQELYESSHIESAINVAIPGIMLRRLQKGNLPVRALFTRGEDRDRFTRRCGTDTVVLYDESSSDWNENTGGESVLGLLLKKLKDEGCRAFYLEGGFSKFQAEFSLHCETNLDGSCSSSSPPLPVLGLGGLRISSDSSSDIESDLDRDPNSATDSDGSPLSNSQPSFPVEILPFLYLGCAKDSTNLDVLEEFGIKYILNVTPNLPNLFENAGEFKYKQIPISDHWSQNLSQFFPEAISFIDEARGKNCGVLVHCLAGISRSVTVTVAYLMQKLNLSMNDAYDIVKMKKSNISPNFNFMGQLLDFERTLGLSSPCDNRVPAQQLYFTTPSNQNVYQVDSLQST

[5] = molecular target: Voltage-gated potassium channel subunit beta-2 (Rattus norvegicus) (UniProt P62483); assay: KvBeta enzyme negative modulators, primary screen, biochemical, NADPH fluorescence (AID 622;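 active = fluorescence slope higher than the sample average by over 3 SD, cut at about -0.22 in these data, passing the limit was not always enough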;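 note: slope of raw intensity against log time taken from 70 to 1610 s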); settings: recombinant KvBeta, 4-cyanobenzaldehyde reduction, at 10 µM, stronger effect = higher value
Sequence of Voltage-gated potassium channel subunit beta-2 (Rattus norvegicus) (P62483 whole entry, looked up): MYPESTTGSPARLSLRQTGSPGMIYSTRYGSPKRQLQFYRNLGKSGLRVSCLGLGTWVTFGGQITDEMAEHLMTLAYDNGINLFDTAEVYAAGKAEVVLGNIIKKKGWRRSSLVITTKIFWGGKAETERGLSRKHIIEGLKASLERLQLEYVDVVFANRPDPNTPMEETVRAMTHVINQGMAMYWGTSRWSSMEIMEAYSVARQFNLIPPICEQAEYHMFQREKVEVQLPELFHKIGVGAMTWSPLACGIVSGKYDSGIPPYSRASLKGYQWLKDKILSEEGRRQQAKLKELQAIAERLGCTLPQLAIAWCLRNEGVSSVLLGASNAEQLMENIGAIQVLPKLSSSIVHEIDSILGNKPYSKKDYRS

[6] = molecular target: Voltage-gated potassium channel subunit beta-2 (Rattus norvegicus) (UniProt P62483); assay: KvBeta positive modulators, primary screen, biochemical, NADPH fluorescence (AID 623;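 active = NADPH fluorescence slope more negative than the mean of all samples by about 3 SD, 99.7% confidence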;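 note: fluorescence intensity change per second fitted from 20 to 320 s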); settings: Recombinant KvBeta, NADPH fluorescence decrease slope, 10 min; at 10 µM; stronger effect = lower value
[7] = molecular target: Muscarinic acetylcholine receptor M4 (Homo sapiens) (UniProt P08173); assay: compounds altering M4/GIRK thallium flux, either direction, primary screen, M4 allosteric agonist project, cell-based, HEK293 M4/GIRK, BTC-AM (AID 625;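 active = fluorescence slope after compound addition differing from the mean of all tested samples at 99.7% confidence, mostly higher but some lower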;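 note: thallium influx through GIRK channels coupled to M4 in HEK293 cells with BTC-AM dye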); settings: at 10 µM, actives lie on both sides
Sequence of Muscarinic acetylcholine receptor M4 (Homo sapiens) (P08173 whole entry, looked up): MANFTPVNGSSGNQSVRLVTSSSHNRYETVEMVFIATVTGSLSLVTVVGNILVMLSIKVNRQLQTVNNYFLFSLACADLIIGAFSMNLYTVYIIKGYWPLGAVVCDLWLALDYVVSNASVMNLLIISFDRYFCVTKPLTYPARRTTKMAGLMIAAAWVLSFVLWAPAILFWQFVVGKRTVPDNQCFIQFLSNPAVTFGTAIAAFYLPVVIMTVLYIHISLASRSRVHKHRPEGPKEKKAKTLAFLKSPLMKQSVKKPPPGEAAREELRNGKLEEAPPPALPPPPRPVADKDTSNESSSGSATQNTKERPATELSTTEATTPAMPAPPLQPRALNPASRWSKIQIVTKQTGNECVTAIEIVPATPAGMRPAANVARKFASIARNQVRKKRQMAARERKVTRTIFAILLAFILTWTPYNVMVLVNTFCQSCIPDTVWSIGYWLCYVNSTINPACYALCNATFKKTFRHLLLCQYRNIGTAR
In short: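 Material – HEK293 cells with M4 receptor and GIRK channels · Buffer or medium – pH 7.3 thallium assay buffer · Doses – one dose, 10 µM final · Timing – cells overnight at 37 °C, BTC-AM loading 1 h, reads 2 min total · Measured by – kinetic fluorescence with BTC-AM dye · Controls – carbachol and DMSO controls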

[8] = inhibitors of larval lipid processing in zebrafish, primary screen, whole organism, PED6 fluorescence, gall bladder and intestine (AID 686;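 active = a full or partial loss of lipid-probe fluorescence in the fish gall bladder, intestine or both, judged by eye; inactive = no fluorescence loss, or compound toxic to the fish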;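 note: larvae 5 to 7 days old with five fish per well; signal comes from phospholipase A2 cleavage of quenched PED6 carried via bile; overnight exposure to compound and PED6 before scoring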); settings: Zebrafish larvae PED6 lipid processing, fluorescence scoring; screened at 20 µM (by protocol)
In short: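 system = live zebrafish larvae aged 5-7 days, whole organism | probe or stimulus = ingested quenched lipid PED6 at 100 nM | doses = 20 µM single dose | timing = overnight exposure | detection = fluorescence microscopy with visual scoring of gall bladder and intestine | read-out = visual per-well fluorescence inhibition score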

[9] = inhibitors of Chlamydomonas gravitaxis, primary screen, whole organism, Chlamydomonas reinhardtii, WT vs cilia-less mutant, absorbance, 96-well (AID 463189;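 active = inhibition at or above 50% relative to wild type and mutant plate controls; inactive = inhibition below 50%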;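 note: 0% = wild type cc124 cells in DMSO and 100% = ciliumless bld1 mutant cells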); settings: OD600 absorbance, 2 days, at 10 µM, stronger effect = higher value
[10] = measured here: cell density z-score
[11] = measured here: nuclear c-Myc green intensity z-score
[12] = measured here: nuclear pErk red intensity z-score, stronger effect = higher value

| Structure (SMILES) | cell count [1] | inhibition [1] | inhibition [2] | nuclei count [2] | z-score [3, 10] | z-score [3, 11] | z-score [3, 12] | inhibition [4] | fluorescence slope [5] | NADPH fluorescence slope [6] | fluorescence slope [7] | outcome [8] | inhibition [9] |
| --- | --- | --- | --- | --- | --- | --- | --- | --- | --- | --- | --- | --- | --- |
| Cc1cc(C)n(-c2ncnc3sc(C)c(C)c23)n1 | 577 | -0.8% (inactive) | -64.7% (inactive) | 157% | 0.455 | 0.0261 | 1.38 | 19.8% (inactive) | -0.293 (inactive) | -3.5e-05 (inactive) | 0.00669 (inactive) | inactive | -1.64% (inactive) |
| Cc1cccc(NC(=O)c2cc(N3CCOCC3)nc3ccccc23)c1 | 620 | -13.1% (inactive) | -446% (inactive) | 148% | -1.06 | 1.5 | 2.96 | -11.5% (inactive) | -0.438 (inactive) | -7.5e-05 (inactive) | 0.00519 (inactive) | inactive | -4.1% (inactive) |
| O=C(Nc1ccccn1)c1ccc(=O)[nH]n1 | 634 | 4.2% (inactive) | -92.2% (inactive) | 134% | 0.857 | -1.57 | -0.248 | 6.51% (inactive) | -0.475 (inactive) | -0.0002 (inactive) | 0.00627 (inactive) | inactive | 20.6% (inactive) |
| CC12CN3CC(C)(CN(C1)C3c1ccc(Cl)cc1Cl)C2O (stereo not given) | 486 | -4% (inactive) | -90.6% (inactive) | 121% | -2.88 | 1.19 | -1.32 | -0.584% (inactive) | -0.52 (inactive) | -6.5e-05 (inactive) | 0.0049 (inactive) | inactive | -8.3% (inactive) |
| CC1(C)Cc2c(c(-c3ccco3)[nH]c(=O)c2C#N)CS1 | 706 | -0.5% (inactive) | -101% (inactive) | 143% | 0.203 | 0.427 | 1.52 | -11.5% (inactive) | -0.388 (inactive) | -9.3e-05 (inactive) | 0.00494 (inactive) | inactive | 3.67% (inactive) |
| Cc1cc(=O)oc(C)c1C(=O)NC1CC(C)(C)NC(C)(C)C1 | 688 | -8.3% (inactive) | -70.2% (inactive) | 160% | -0.541 | 0.659 | 0.228 | -10.1% (inactive) | -0.463 (inactive) | -1.7e-05 (inactive) | 0.00552 (inactive) | inactive | 6.56% (inactive) |
| Clc1ccc(-n2ncc3c(NCc4ccco4)ncnc32)cc1 | 582 | -17.4% (inactive) | 19.7% (inactive) | 154% | 0.502 | -0.386 | 0.00112 | 19.4% (inactive) | -0.339 (inactive) | -2.6e-05 (inactive) | 0.00727 (inactive) | inactive | 45.5% (inactive) |
| CCN(CC)c1nc(-c2cccc(OC)c2O)nc2ccccc12 | 624 | -3.5% (inactive) | -45.9% (inactive) | 171% | -1.06 | -1.37 | 0.629 | 4.37% (inactive) | -0.5 (inactive) | -9.9e-05 (inactive) | 0.005 (inactive) | inactive | 15.7% (inactive) |
| O=c1cc(-c2ccco2)nc(-c2cccs2)o1 | 667 | 5.6% (inactive) | 7.4% (inactive) | 99.4% | -0.166 | -0.514 | -0.386 | 9.91% (inactive) | -0.561 (inactive) | -5.3e-05 (inactive) | 0.0053 (inactive) | inactive | 22.8% (inactive) |
| O=C(CN1C2=NCCN2c2ccccc21)N1CCOCC1 | 629 | 11% (inactive) | -7.9% (inactive) | 115% | 0.036 | -0.429 | -0.703 | -7.67% (inactive) | -0.447 (inactive) | -4.9e-05 (inactive) | 0.00508 (inactive) | inactive | -8.14% (inactive) |
| C/C(NC(=O)c1cccs1)=C1\C(=O)C[C@@H]2[C@H]1C2(C)C | 562 | -1.6% (inactive) | -127% (inactive) | 150% | 0.211 | -0.0395 | -0.0984 | 11.9% (inactive) | -0.392 (inactive) | -6e-05 (inactive) | 0.00498 (inactive) | inactive | -3.09% (inactive) |
| C=CCc1cccc(CNc2nc3ccccc3n2C(C)C)c1O | 653 | 4.4% (inactive) | 17.8% (inactive) | 145% | -1.18 | 1.98 | 1.18 | -3.95% (inactive) | -0.502 (inactive) | -9.2e-05 (inactive) | 0.00595 (inactive) | inactive | 2.16% (inactive) |
| Cn1c(=O)c2c(nc(Br)n2Cc2ccc3ccccc3c2)n(C)c1=O | 623 | -9.2% (inactive) | -12.5% (inactive) | 163% | -0.362 | -0.997 | 0.811 | -8.95% (inactive) | -0.5 (inactive) | -5.2e-05 (inactive) | 0.00605 (inactive) | inactive | 5.52% (inactive) |
| CCCCOC(=O)c1[nH]c(C)c(C(=O)OC)c1C | 604 | -7.5% (inactive) | 50.3% (inactive) | 98.7% | 0.82 | -1.07 | -0.474 | 37% (inactive) | -0.481 (inactive) | -1.9e-05 (inactive) | 0.00588 (inactive) | inactive | 90.5% (active) |
| CC(C(=O)NC(=O)NCc1ccccc1)N1C(=O)c2ccccc2C1=O (stereo not given) | 655 | 6.1% (inactive) | -28.7% (inactive) | 94.9% | 0.127 | 0.0595 | -0.687 | -11.4% (inactive) | -0.461 (inactive) | -4.3e-05 (inactive) | 0.00457 (inactive) | inactive | -4.8% (inactive) |
| CC(C)c1nc(N2CCOCC2)c(C#N)c2c1COC(C)(C)C2 | 535 | -5.2% (inactive) | -79.8% (inactive) | 110% | 0.188 | -0.524 | -1.28 | -9.53% (inactive) | -0.424 (inactive) | 4.6e-06 (inactive) | 0.00516 (inactive) | inactive | -30% (inactive) |
| Cc1ccc(-n2ncc3c(NCc4cccnc4)ncnc32)c(C)c1 | 623 | -10.1% (inactive) | 33.3% (inactive) | 103% | -0.852 | 0.459 | 0.734 | 1.42% (inactive) | -0.325 (inactive) | -4.3e-05 (inactive) | 0.00518 (inactive) | inactive | -12.1% (inactive) |
| CCOc1ccc(N2C(=O)CC(N)C2=O)cc1 (stereo not given) | 726 | 11.3% (inactive) | 33.5% (inactive) | 123% | -0.139 | 1.28 | 0.161 | -13.3% (inactive) | -0.462 (inactive) | -5.8e-05 (inactive) | 0.00592 (inactive) | inactive | 19.4% (inactive) |
| COc1ccc(C(=O)Nc2ccccc2N2CCOCC2)cc1Br | 522 | -7.6% (inactive) | -11.8% (inactive) | 153% | 2.22 | -2.31 | -0.121 | 37.7% (inactive) | -0.351 (inactive) | -9.8e-06 (inactive) | 0.00733 (inactive) | inactive | 10.5% (inactive) |
| CCSc1nnc(NC(NC(=O)c2ccco2)(C(F)(F)F)C(F)(F)F)s1 | 608 | -7.3% (inactive) | -13.8% (inactive) | 91.9% | -1.05 | -0.75 | -0.312 | -7.67% (inactive) | -0.483 (inactive) | -3.9e-05 (inactive) | 0.00455 (inactive) | inactive | -9.53% (inactive) |
| O=C(C/C(=N/O)c1ccccc1O)C(F)F | 454 | -0.6% (inactive) | -48.8% (inactive) | 164% | -0.709 | 1.7 | 1.49 | 9.37% (inactive) | -0.451 (inactive) | -2.7e-05 (inactive) | 0.0043 (inactive) | inactive | -1.93% (inactive) |
| Cc1ccc(-n2[nH]c(C)c(C=Nc3cc(C)ccn3)c2=O)cc1 | 512 | 3% (inactive) | 4.6% (inactive) | 87.7% | -0.346 | -0.03 | 0.605 | -13.3% (inactive) | -0.459 (inactive) | -3.6e-05 (inactive) | 0.0056 (inactive) | inactive | 51.3% (active) |
| CCCCCOc1ccc(C(=O)NCC(=O)NCC(=O)OCC)cc1 | 715 | 9.7% (inactive) | -113% (inactive) | 150% | -0.426 | -0.0633 | -0.949 | 1.63% (inactive) | -0.417 (inactive) | -6e-05 (inactive) | 0.00389 (inactive) | inactive | -5.95% (inactive) |
| CCCC1CC(=O)OC1(C)C(=O)CSc1n[nH]c(-c2ccccc2)n1 (stereo not given) | 686 | -3.7% (inactive) | -35.6% (inactive) | 142% | 0.882 | 0.0839 | -0.223 | -9.66% (inactive) | -0.472 (inactive) | -1.5e-05 (inactive) | 0.00594 (inactive) | active; no signal in intestine only | -3.69% (inactive) |
| O=S(=O)(N[C@@H]1C[C@H]2CC[C@@H]1C2)c1cccs1 | 433 | -8.9% (inactive) | -51.9% (inactive) | 155% | 1.4 | -0.527 | -0.281 | 9.37% (inactive) | -0.458 (inactive) | -3.1e-05 (inactive) | 0.00569 (inactive) | inactive | -1.87% (inactive) |
